Data: ChEMBL document CHEMBL3046309, “Dihydropiperazine neonicotinoid compounds. Synthesis and insecticidal activity” (J Agric Food Chem, 2003)
Calls of active or inactive are those of the source. The rule behind the calls is not given here.

How the values were obtained:
[1] = target: T1, Nicotinic acetylcholine receptor alpha 5 subunit (Musca domestica, UniProt A9XFY4); experiment: Displacement of [3H]imidacloprid from nicotinic acetylcholine receptor in Musca domestica (house fly) head membrane after 1 hr by liquid scintillation counting analysis
T1 sequence (A9XFY4 whole entry): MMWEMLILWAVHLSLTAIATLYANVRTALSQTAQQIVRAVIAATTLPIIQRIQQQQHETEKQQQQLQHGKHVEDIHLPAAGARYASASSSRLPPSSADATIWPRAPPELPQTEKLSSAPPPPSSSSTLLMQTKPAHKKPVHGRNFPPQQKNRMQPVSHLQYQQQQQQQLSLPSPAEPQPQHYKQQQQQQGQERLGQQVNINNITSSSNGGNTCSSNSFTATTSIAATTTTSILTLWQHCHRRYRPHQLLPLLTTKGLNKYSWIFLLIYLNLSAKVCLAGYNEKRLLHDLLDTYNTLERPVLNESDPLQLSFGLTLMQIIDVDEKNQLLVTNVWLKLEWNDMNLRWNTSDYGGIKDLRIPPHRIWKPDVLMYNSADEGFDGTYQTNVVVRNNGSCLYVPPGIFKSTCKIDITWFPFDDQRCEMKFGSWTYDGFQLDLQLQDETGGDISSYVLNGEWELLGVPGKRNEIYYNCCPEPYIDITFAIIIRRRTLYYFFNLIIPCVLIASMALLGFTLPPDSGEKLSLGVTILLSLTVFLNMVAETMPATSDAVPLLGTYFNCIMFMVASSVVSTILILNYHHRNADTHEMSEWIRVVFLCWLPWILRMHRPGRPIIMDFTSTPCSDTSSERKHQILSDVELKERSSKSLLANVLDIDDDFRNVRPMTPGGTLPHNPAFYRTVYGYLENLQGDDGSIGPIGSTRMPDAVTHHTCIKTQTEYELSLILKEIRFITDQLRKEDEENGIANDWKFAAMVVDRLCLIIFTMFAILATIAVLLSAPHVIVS
Method in brief: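 Housefly heads separated from liquid-nitrogen-frozen adults, homogenized in ice-cold sucrose/EDTA/Tris-HCl/PMSF buffer. Membranes were prepared by 1000g then twice 35000g spins, resuspended in 50 mM Tris-HCl pH 7.4 and stored at -80 °C. Binding buffer was 120 mM NaCl, 50 mM Tris-HCl pH 7.4, with [3H]imidacloprid at 2 nM final and DMSO ≤0.25%. Incubation 1 h at 22 °C, then GF/C filtration. Nonspecific binding was set with 10^-4 M nicotine. Three runs in triplicate.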

Aphis gossypii [2] = experiment: Insecticidal activity against Aphis gossypii (cotton aphid) infested expanded cotyledon stage of summer crookneck squash seedlings assessed as mortality at 50 ppm applied as spray after 72 hr by dissecting binocular microscopic analysis relative to control; format: functional
Method in brief: (§1)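 Four replicate plants per rate; controls were eight plants sprayed with blank-stock diluent. Plants held 72 h at about 74 °F, 40% RH, 24 h photoperiod. Live nonwinged aphids were counted on cotyledon undersides. Percent control was calculated by Abbott's correction against the solvent blank.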

Aphis gossypii [3] = experiment: Insecticidal activity against Aphis gossypii (cotton aphid) infested expanded cotyledon stage of summer crookneck squash seedlings assessed as mortality at 0.5 ppm applied as spray after 72 hr by dissecting binocular microscopic analysis relative to control; format: functional; method in brief: as §1
Aphis gossypii [4] = experiment: Insecticidal activity against Aphis gossypii (cotton aphid) infested expanded cotyledon stage of summer crookneck squash seedlings assessed as mortality at 5 ppm applied as spray after 72 hr by dissecting binocular microscopic analysis relative to control; format: functional; method in brief: as §1
Aphis gossypii [5] = experiment: Insecticidal activity against Aphis gossypii (cotton aphid) infested expanded cotyledon stage of summer crookneck squash seedlings assessed as mortality at 0.78 ppm applied as spray after 72 hr by dissecting binocular microscopic analysis relative to control; format: functional; method in brief: as §1
Bemisia tabaci = experiment: Insecticidal activity against Bemisia tabaci (sweet potato whitefly); format: functional, organism-based
Nilaparvata lugens = experiment: Insecticidal activity against Nilaparvata lugens (brown plant hopper); format: functional, organism-based
Nephotettix cincticeps = experiment: Insecticidal activity against Nephotettix cincticeps (green rice leafhopper); format: functional, organism-based

CO/N=C1/NCCN(Cc2ccc(Cl)nc2)C1=O
Ki [1]: 1530 nM | mortality at 50 ppm (Aphis gossypii [2]): 90% | mortality at 0.5 ppm (Aphis gossypii [3]): 50% | mortality at 5 ppm (Aphis gossypii [4]): 70%

O=C1C(=S)NCCN1Cc1ccc(Cl)nc1
Ki [1]: 1780 nM | mortality at 50 ppm (Aphis gossypii [2]): 90% | mortality at 0.5 ppm (Aphis gossypii [3]): 50% | mortality at 5 ppm (Aphis gossypii [4]): 50%

CN(C)C(=O)/C(=N\C#N)N(C)Cc1ccc(Cl)nc1
Ki [1]: 3830 nM | mortality at 50 ppm (Aphis gossypii [2]): 50% | mortality at 5 ppm (Aphis gossypii [4]): < 50%

CN1C/C(=N\C#N)N(Cc2ccc(Cl)nc2)CC1=O
mortality at 50 ppm (Aphis gossypii [2]): 70% | mortality at 5 ppm (Aphis gossypii [4]): < 50%

CN1CCN=C(N(C#N)Cc2ccc(Cl)nc2)C1=O
mortality at 50 ppm (Aphis gossypii [2]): < 50% | mortality at 5 ppm (Aphis gossypii [4]): < 50%

CN1CCN(Cc2cnc(Cl)s2)/C(=N\C#N)C1=O
Ki [1]: 4 nM | mortality at 50 ppm (Aphis gossypii [2]): 90% | mortality at 0.78 ppm (Aphis gossypii [5]): 70%

N#C/N=C1/NCCN(Cc2ccc(Cl)nc2)C1=O
Ki [1]: 441 nM | mortality at 50 ppm (Aphis gossypii [2]): 90% | mortality at 0.5 ppm (Aphis gossypii [3]): < 50% | mortality at 5 ppm (Aphis gossypii [4]): 50%

N#C/N=C1\NCCN1Cc1ccc(Cl)nc1
Ki [1]: 17 nM | mortality at 50 ppm (Aphis gossypii [2]): 90% | mortality at 5 ppm (Aphis gossypii [4]): 90%

NC(=S)N/N=C1/NCCN(Cc2ccc(Cl)nc2)C1=O
Ki [1]: 3920 nM | mortality at 50 ppm (Aphis gossypii [2]): < 50% | mortality at 5 ppm (Aphis gossypii [4]): < 50%

O=C1/C(=N\O)NCCN1Cc1ccc(Cl)nc1
mortality at 50 ppm (Aphis gossypii [2]): 70% | mortality at 0.5 ppm (Aphis gossypii [3]): < 50% | mortality at 5 ppm (Aphis gossypii [4]): 50%

CN1CCN(Cc2ccc(Cl)nc2)/C(=N/C#N)C1=O
Ki [1]: 6 nM | mortality at 50 ppm (Aphis gossypii [2]): 90% | Activity (Bemisia tabaci): Active | mortality at 0.78 ppm (Aphis gossypii [5]): 90% | Activity (Nilaparvata lugens): Active | Activity (Nephotettix cincticeps): Active

O=C1/C(=N\S(=O)(=O)C(F)(F)F)NCCN1Cc1ccc(Cl)nc1
Ki [1]: 593 nM | mortality at 50 ppm (Aphis gossypii [2]): 90% | mortality at 0.5 ppm (Aphis gossypii [3]): < 50% | mortality at 5 ppm (Aphis gossypii [4]): 90%

CN1CCN(CC2CCOC2)/C(=N\C#N)C1=O (stereo not drawn)
Ki [1]: 517 nM | mortality at 50 ppm (Aphis gossypii [2]): < 50% | mortality at 5 ppm (Aphis gossypii [4]): < 50%

O=C1NCCN(Cc2ccc(Cl)nc2)C1=O
Ki [1]: 400 nM | mortality at 50 ppm (Aphis gossypii [2]): 90% | mortality at 0.5 ppm (Aphis gossypii [3]): 50% | mortality at 5 ppm (Aphis gossypii [4]): 90%
